Measured values pooled from the literature.
Lines come from different studies, so protocols differ.
Target: Serine/threonine-protein kinase MARK2 (MARK2, Homo sapiens, UniProt Q7KZI7)

`CN(CCCC(F)(F)F)c1nccc(-c2cnn3ncccc23)n1` has a remaining binding of 100% (binding; 1 µM).
`O=C(c1ccc(Nc2ncc(Cl)c(-c3ccc(Cl)s3)n2)cc1)N1CCC(N2CCCC2)CC1` has a remaining binding of 69% (binding; competition with immobilised ligand; 1 µM).
`COc1cccc(CNC(=O)c2nc3scc(COCc4ccc(C(=O)O)cc4)c3c(=O)[nH]2)c1` has a remaining binding of 100% (cell-free assay; competition with immobilised ligand; 1 µM).
`N[C@@H]1CCN(c2nccc(-c3cnn4ncccc34)n2)C1` has a remaining binding of 100% (binding; 1 µM).
For `O=C(Nc1c[nH]nc1C(=O)NC1CCNCC1)c1cc(F)cc(F)c1`, the remaining binding was 100% (binding; competition with immobilised ligand; 1 µM).
For `O=C(O)[C@@H]1[C@@H](Cn2nnc3ccccc3c2=O)CC[C@H]1C(=O)c1ccc(OCCC2CCOCC2)cc1`, the remaining binding was 100% (cell-free assay; competition with immobilised ligand; 1 µM).
With `C[C@H]1CCN(c2nccc(-c3cnn4ncccc34)n2)C1` the remaining binding was 100% (binding; 1 µM).
`O=C(NCCCC1CCCCC1)c1ccc(CNC(=O)c2cnn(-c3ccccc3)c2C(F)(F)F)cc1` gave a remaining binding of 100% (cell-free assay; competition with immobilised ligand; 0.1 µM).
For `c1cnn2ncc(-c3ccnc(N4CCC45COC5)n3)c2c1`, the remaining binding was 63% (binding; 1 µM).
`C[C@@]1(Cc2ccc(C#N)cc2)C(=O)N(c2cc(Cl)cc(Cl)c2)c2ncc(C(=O)NC3(c4nc(C5CCC5)no4)CC3)n21` has a remaining binding of 85% (cell-free assay; competition with immobilised ligand; 1 µM).
The remaining binding of `COc1cnc(Nc2cccc(S(N)(=O)=O)c2)nc1N1CCN(c2ccccc2)C(=O)C1` is reported as 100% (binding; competition with immobilised ligand; 1 µM).
With `O=S(=O)(NC1CCC(c2cc(F)ccc2F)(S(=O)(=O)c2ccc(Cl)cc2)CC1)C(F)(F)F` (stereo not shown) the remaining binding was 100% (cell-free assay; competition with immobilised ligand; 1 µM).
`CN(C)c1nccc(-c2cnc3ncccn23)n1` gave a remaining binding of 100% (binding; 1 µM).
The remaining binding of `O=C(NCCCN1CCOCC1)c1ccc(Nc2nccc(-c3cc4ccccc4s3)n2)cc1` is reported as 81% (binding; competition with immobilised ligand; 1 µM).
With `CN(c1nccc(-c2cnn3ncccc23)n1)C1CC1` the remaining binding was 100% (binding; 1 µM).
`C[C@@H](c1ccc(-n2cnc3c(N)ncnc32)cc1)N1CCc2nn(C)c(Cc3ccccc3)c2C1=O` has a remaining binding of 91% (binding; competition with immobilised ligand; 0.1 µM).
The remaining binding of `COc1ncc2cc3ccccc3nc2c1C#N` is reported as 97% (cell-free assay; competition with immobilised ligand; 5 µM).
`Cc1cnc(Nc2ccc(C(=O)N3CCC(N4CCCC4)CC3)cc2)nc1-c1cc2ccccc2s1` has a remaining binding of 68% (binding; competition with immobilised ligand; 1 µM).
`C[C@H](NC(=O)c1cnc2n1[C@](C)(Cc1ccc(C#N)cc1)C(=O)N2c1cc(Cl)c(F)c(Cl)c1)C(=O)NC1(c2ccccn2)CC1` has a remaining binding of 100% (cell-free assay; competition with immobilised ligand; 1 µM).
For `C=CC(=O)N1CCC(C(=O)NCC(=O)N2CCN(c3nc(-c4cnc(N)nc4C(F)F)nc(N4CCOCC4)n3)CC2)CC1`, the remaining binding was 90% (binding; competition with immobilised ligand; 1 µM).
`CC1CCCN1c1nccc(-c2cnn3ncccc23)n1` (stereo not shown) has a remaining binding of 70% (binding; 1 µM).
With `CCc1ccccc1C(=O)Nc1n[nH]c2c(C)c(F)c(C3C(C#N)=C(C)N(C)C(C)=C3C#N)cc12` the remaining binding was 40% (cell-free assay; competition with immobilised ligand; 1 µM).
